Measured values taken from article PMC4766003 (Biomacromolecules, 2015).

Target: Concanavalin A (Con A) (Canavalia ensiformis, UniProt P02866)
Test: isothermal titration calorimetry, one-site model
Type: binding
Conditions: 100 mM acetate pH 4.6, 1 mM MnCl2, 1 mM CaCl2, 30 mM NaCl, 25 °C; dimeric Con A
How it was run: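 Con A dialysed (10 kDa cutoff) into the assay buffer, with concentration from A280 (A1%,1cm = 12.4, monomer basis). Glycopolymer ligands were dialysed and quantified colorimetrically. Titrant in the same buffer was injected into Con A at 25 °C, stirred at 1000 rpm. Con A 0.42–0.06 mM; polymers 0.338–0.017 mM at 2 s intervals; monomers 7.55–8.03 mM at 4 s intervals. One-site fit floated ΔH, Ka and n.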

Sequence of Concanavalin A (Con A) (P02866 30-148 limits assumed): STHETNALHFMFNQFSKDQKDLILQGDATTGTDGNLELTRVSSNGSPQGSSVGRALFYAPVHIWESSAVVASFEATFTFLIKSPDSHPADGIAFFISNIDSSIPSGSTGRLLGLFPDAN
Sequence of Concanavalin A (Con A) (P02866 164-281 limits assumed): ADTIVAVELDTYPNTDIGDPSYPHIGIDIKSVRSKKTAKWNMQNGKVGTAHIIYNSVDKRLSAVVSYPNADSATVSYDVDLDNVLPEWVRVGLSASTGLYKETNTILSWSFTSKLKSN

| Substance | Ka (M^-1 × 10^3)^c |
| --- | --- |
| Man-Glc [25b] | 8.56 × 10^3 |
| Man-Man [22b] | 17.3 × 10^3 |
